Measurements from ChEMBL document CHEMBL1145545, “Discovery of a novel A2B adenosine receptor antagonist as a clinical candidate for chronic inflammatory airway diseases” (J Med Chem, 2008).

Assays:
Homo sapiens [1] = species on record: Homo sapiens; assay: Selectivity for human recombinant adenosine A2B receptor over human recombinant adenosine A3 receptor
[2] = Cmax in Sprague-Dawley rat at 2 mg/kg, po; assay type: ADME, organism-based; set-up: dose 2 mg/kg, route oral; settings: in vivo
Homo sapiens [3] = species on record: Homo sapiens; assay: Selectivity for human recombinant adenosine A2B receptor over human recombinant adenosine A2A receptor
Homo sapiens [4] = species on record: Homo sapiens; assay: Selectivity for human recombinant adenosine A2B receptor over human recombinant adenosine A1 receptor
Adenosine receptor A1 = molecular target: T1, Adenosine receptor A1 (Homo sapiens, UniProt P30542); assay: Displacement of [3H]CPX from human recombinant adenosine A1 receptor expressed in CHO cells; assay type: cell-based
T1 sequence (P30542 whole entry): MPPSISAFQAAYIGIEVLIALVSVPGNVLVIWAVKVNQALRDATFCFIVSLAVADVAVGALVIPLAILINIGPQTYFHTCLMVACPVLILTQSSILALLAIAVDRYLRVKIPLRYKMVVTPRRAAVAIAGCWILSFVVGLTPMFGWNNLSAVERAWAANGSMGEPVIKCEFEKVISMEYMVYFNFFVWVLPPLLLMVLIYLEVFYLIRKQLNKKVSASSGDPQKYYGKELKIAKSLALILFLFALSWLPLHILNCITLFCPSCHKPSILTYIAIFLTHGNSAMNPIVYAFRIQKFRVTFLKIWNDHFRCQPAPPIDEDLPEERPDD
Summary of the method: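 CHO cell membranes stably expressing human A1 receptor; 0.5 nM [3H]CPX competed with test compound in 50 mM Tris/1 mM EDTA plus 1 U/mL adenosine deaminase, 25 °C, 90 min, gentle agitation; filtration and four ice-cold Tris/MgCl2 washes. Nonspecific binding defined with 1 µM CPX; Ki values derived.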

Adenosine receptor A2b = molecular target: T2, Adenosine receptor A2b (Homo sapiens, UniProt P29275); assay: Displacement of [3H]ZM-241385 from human recombinant adenosine A2B receptor expressed in HEK293 cells; assay type: cell-based
T2 sequence (P29275 whole entry): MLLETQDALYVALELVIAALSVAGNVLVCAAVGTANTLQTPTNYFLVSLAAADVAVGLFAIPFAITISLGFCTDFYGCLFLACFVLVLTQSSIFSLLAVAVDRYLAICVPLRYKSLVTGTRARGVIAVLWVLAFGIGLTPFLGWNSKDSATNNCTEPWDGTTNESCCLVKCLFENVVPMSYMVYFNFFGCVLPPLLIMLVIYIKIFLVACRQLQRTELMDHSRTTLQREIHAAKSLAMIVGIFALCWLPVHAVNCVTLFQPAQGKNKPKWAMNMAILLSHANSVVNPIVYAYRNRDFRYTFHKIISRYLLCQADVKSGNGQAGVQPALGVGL
Summary of the method: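 Membranes from HEK293 cells stably expressing human A2B receptor; competition with 10 nM radioligand, 50 µg membrane protein, in 50 mM Tris/1 mM EDTA with 1 U/mL adenosine deaminase, 25 °C for 90 min with gentle agitation; filtration, four ice-cold Tris/MgCl2 washes. Nonspecific binding defined with 10 µM unlabelled ligand; Ki calculated.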

[5] = molecular target: T3, Adenosine receptor A2b (Mus musculus) (UniProt Q60614); assay: Antagonist activity at mouse adenosine A2B receptor expressed in NIH3T3 cells assessed as inhibition of NECA-induced cAMP accumulation; assay type: functional, cell-based
T3 sequence (whole entry): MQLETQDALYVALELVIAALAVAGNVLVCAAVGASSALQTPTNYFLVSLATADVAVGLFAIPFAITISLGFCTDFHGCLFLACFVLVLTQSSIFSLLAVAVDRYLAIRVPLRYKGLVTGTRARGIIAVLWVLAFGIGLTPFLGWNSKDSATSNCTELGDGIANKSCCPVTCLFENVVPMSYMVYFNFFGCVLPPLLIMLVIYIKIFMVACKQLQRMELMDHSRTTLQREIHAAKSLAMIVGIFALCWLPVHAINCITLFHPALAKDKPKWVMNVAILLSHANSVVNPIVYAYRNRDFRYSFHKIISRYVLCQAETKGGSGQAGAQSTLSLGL
Summary of the method: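 Mouse NIH/3T3 cells stimulated with NECA (1 nM to 100 µM) without or with increasing antagonist concentrations; cAMP accumulation measured. KB obtained by Schild analysis; mean ± SEM of three experiments in duplicate.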

[6] = Half life in Sprague-Dawley rat at 2 mg/kg, po; assay type: ADME, organism-based; set-up: dose 2 mg/kg, route oral; settings: in vivo
Adenosine receptor A3 = molecular target: T4, Adenosine receptor A3 (Homo sapiens, UniProt P0DMS8); assay: Displacement of [125I]ABMECA from human recombinant adenosine A3 receptor expressed in CHO cells; assay type: cell-based
T4 sequence (P0DMS8 whole entry): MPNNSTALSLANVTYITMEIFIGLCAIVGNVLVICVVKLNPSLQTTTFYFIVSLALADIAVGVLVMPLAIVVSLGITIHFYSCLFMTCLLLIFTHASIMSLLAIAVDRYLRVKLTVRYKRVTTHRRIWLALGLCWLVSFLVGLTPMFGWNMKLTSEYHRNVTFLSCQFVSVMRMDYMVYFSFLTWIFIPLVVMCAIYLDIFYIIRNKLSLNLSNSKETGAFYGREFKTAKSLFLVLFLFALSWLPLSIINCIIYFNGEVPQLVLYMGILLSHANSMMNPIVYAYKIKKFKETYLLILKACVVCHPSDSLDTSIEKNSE
Summary of the method: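 Human A3 receptor stably expressed in CHO cells; membranes incubated with 0.1 nM 125I-AB-MECA and test compound in 50 mM Tris, 1 mM EDTA, 10 mM MgCl2 plus 1 U/mL adenosine deaminase, 25 °C, 90 min; filtration, four ice-cold washes. Nonspecific binding defined with 1 µM IB-MECA; Ki determined.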

Adenosine receptor A2a = Adenosine receptor A2a (Homo sapiens, UniProt P29274); assay: Displacement of [3H]ZM-241385 from human recombinant adenosine A2A receptor expressed in HEK293 cells; assay type: cell-based
Chain of Adenosine receptor A2a (P29274 whole entry): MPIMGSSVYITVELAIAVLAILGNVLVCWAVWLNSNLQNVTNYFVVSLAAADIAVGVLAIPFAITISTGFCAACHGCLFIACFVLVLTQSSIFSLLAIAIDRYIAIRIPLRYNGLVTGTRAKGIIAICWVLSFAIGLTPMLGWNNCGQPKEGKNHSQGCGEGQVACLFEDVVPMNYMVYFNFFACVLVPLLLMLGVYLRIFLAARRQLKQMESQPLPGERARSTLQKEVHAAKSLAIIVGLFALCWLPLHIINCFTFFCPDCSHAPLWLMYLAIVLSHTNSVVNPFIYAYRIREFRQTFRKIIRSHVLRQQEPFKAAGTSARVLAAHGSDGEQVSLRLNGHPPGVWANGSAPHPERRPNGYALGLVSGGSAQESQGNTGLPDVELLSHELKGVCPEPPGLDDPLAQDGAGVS
Summary of the method: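 Membranes from HEK293 cells stably expressing human A2A receptor; 2 nM radioligand competed in 50 mM Tris/1 mM EDTA with 1 U/mL adenosine deaminase for 90 min at 25 °C with agitation; filtration, four ice-cold Tris/MgCl2 washes. Nonspecific binding defined with 1 µM unlabelled ligand; Ki computed.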

[7] = AUC (0 to tlast) in Sprague-Dawley rat at 2 mg/kg, po; assay type: ADME, organism-based; set-up: dose 2 mg/kg, route oral; settings: plasma
[8] = Plasma concentration in Sprague-Dawley rat at 2 mg/kg, po after 6 hrs; assay type: ADME, organism-based; set-up: dose 2 mg/kg, route oral
[9] = Tmax in Sprague-Dawley rat at 2 mg/kg, po; assay type: ADME, organism-based; set-up: dose 2 mg/kg, route oral; settings: in vivo
[10] = Plasma concentration in Sprague-Dawley rat at 2 mg/kg, po after 4 hrs; assay type: ADME, organism-based; set-up: dose 2 mg/kg, route oral

Structure (SMILES): CCCn1c(=O)c2[nH]c(-c3cnn(Cc4cccc(C(F)(F)F)c4)c3)nc2n(CC)c1=O [GS 6201]
- Ratio Ki (Homo sapiens [1]): 48
- Cmax [2]: 1110 ng/mL
- Ratio Ki (Homo sapiens [3]): 149
- Ratio Ki (Homo sapiens [4]): 88
- Ki (Adenosine receptor A1): 1940 nM
- Ki (Adenosine receptor A2b): 22 nM
- Kb [5]: 2 nM
- half-life [6]: 4.25 h
- Ki (Adenosine receptor A3): 1070 nM
- Ki (Adenosine receptor A2a): 3280 nM

Structure (SMILES): CCCn1c(=O)c2[nH]c(-c3cnn(Cc4ccc(C(F)(F)F)nc4)c3)nc2n(CC)c1=O
- Ratio Ki (Homo sapiens [1]): 24
- Cmax [2]: 671 ng/mL
- Ratio Ki (Homo sapiens [3]): 125
- Ratio Ki (Homo sapiens [4]): 139
- Ki (Adenosine receptor A1): 2500 nM
- Ki (Adenosine receptor A2b): 18 nM
- half-life [6]: 9.7 h
- Ki (Adenosine receptor A3): 440 nM
- Ki (Adenosine receptor A2a): 2250 nM

Structure (SMILES): CCCCn1c(=O)c2[nH]c(-c3cnn(Cc4cccc(C(F)(F)F)c4)c3)nc2n(C)c1=O
- Ratio Ki (Homo sapiens [1]): 41
- Ratio Ki (Homo sapiens [3]): 43
- Ratio Ki (Homo sapiens [4]): 38
- Ki (Adenosine receptor A1): 427 nM
- Ki (Adenosine receptor A2b): 11 nM
- Ki (Adenosine receptor A3): 453 nM
- Ki (Adenosine receptor A2a): 481 nM

Structure (SMILES): CCCn1c(=O)c2[nH]c(-c3cnn(Cc4nc(-c5ccc(Cl)cc5)no4)c3)nc2n(CC)c1=O
- Ratio Ki (Homo sapiens [1]): 25
- Ratio Ki (Homo sapiens [3]): 236
- Ratio Ki (Homo sapiens [4]): 56
- Ki (Adenosine receptor A1): 910 nM
- Ki (Adenosine receptor A2b): 16 nM
- Ki (Adenosine receptor A3): 413 nM
- Ki (Adenosine receptor A2a): 3780 nM

Structure (SMILES): CCCn1c(=O)c2[nH]c(-c3cnn(Cc4noc(-c5ccc(C(F)(F)F)cc5)n4)c3)nc2n(CC)c1=O
- Ratio Ki (Homo sapiens [1]): > 375
- Cmax [2]: 34.6 ng/mL
- Ratio Ki (Homo sapiens [3]): > 208
- Ratio Ki (Homo sapiens [4]): > 250
- AUC(0-t) [7]: 65.6 ng·h/mL
- Ki (Adenosine receptor A1): > 6000 nM
- Ki (Adenosine receptor A2b): 24 nM
- concentration at 6 h [8]: 17.3 ng/mL
- Tmax [9]: 6 h
- Ki (Adenosine receptor A3): > 9000 nM
- Ki (Adenosine receptor A2a): > 5000 nM
- concentration at 4 h [10]: 7.75 ng/mL

Structure (SMILES): CCCn1c(=O)c2[nH]c(-c3cnn(Cc4ccc(C)nc4)c3)nc2n(CC)c1=O
- Ratio Ki (Homo sapiens [1]): 6
- Ratio Ki (Homo sapiens [3]): 15
- Ratio Ki (Homo sapiens [4]): 33
- Ki (Adenosine receptor A1): 1520 nM
- Ki (Adenosine receptor A2b): 45 nM
- Ki (Adenosine receptor A3): 290 nM
- Ki (Adenosine receptor A2a): 670 nM

Structure (SMILES): CCn1c(=O)n(CC(C)C)c(=O)c2[nH]c(-c3cnn(Cc4cccc(C(F)(F)F)c4)c3)nc21
- Ratio Ki (Homo sapiens [1]): 23
- Ratio Ki (Homo sapiens [3]): 99
- Ratio Ki (Homo sapiens [4]): 57
- Ki (Adenosine receptor A1): 631 nM
- Ki (Adenosine receptor A2b): 11 nM
- Ki (Adenosine receptor A3): 250 nM
- Ki (Adenosine receptor A2a): 1090 nM

Structure (SMILES): CCCn1c(=O)c2[nH]c(-c3cnn(Cc4cccc(F)c4)c3)nc2n(C)c1=O
- Ratio Ki (Homo sapiens [1]): 7
- Ratio Ki (Homo sapiens [3]): 10
- Ratio Ki (Homo sapiens [4]): 22
- Ki (Adenosine receptor A1): 290 nM
- Ki (Adenosine receptor A2b): 13 nM
- Ki (Adenosine receptor A3): 95 nM
- Ki (Adenosine receptor A2a): 139 nM

Structure (SMILES): Cn1c(=O)n(CC2CC2)c(=O)c2[nH]c(-c3cnn(Cc4cccc(F)c4)c3)nc21
- Ratio Ki (Homo sapiens [1]): 5
- Ratio Ki (Homo sapiens [3]): 10
- Ratio Ki (Homo sapiens [4]): 26
- Ki (Adenosine receptor A1): 185 nM
- Ki (Adenosine receptor A2b): 7 nM
- Ki (Adenosine receptor A3): 35 nM
- Ki (Adenosine receptor A2a): 73 nM

Structure (SMILES): CCn1c(=O)n(CC(C)C)c(=O)c2[nH]c(-c3cnn(Cc4ccc(C(F)(F)F)nc4)c3)nc21
- Ratio Ki (Homo sapiens [1]): 17
- Ratio Ki (Homo sapiens [3]): 270
- Ratio Ki (Homo sapiens [4]): 180
- Ki (Adenosine receptor A1): 3590 nM
- Ki (Adenosine receptor A2b): 20 nM
- Ki (Adenosine receptor A3): 350 nM
- Ki (Adenosine receptor A2a): 5410 nM

Structure (SMILES): CCn1c(=O)n(CC(C)C)c(=O)c2[nH]c(-c3cnn(Cc4cccc(F)c4)c3)nc21
- Ratio Ki (Homo sapiens [1]): 10
- Ratio Ki (Homo sapiens [3]): 124
- Ratio Ki (Homo sapiens [4]): 47
- Ki (Adenosine receptor A1): 1480 nM
- Ki (Adenosine receptor A2b): 31 nM
- Ki (Adenosine receptor A3): 324 nM
- Ki (Adenosine receptor A2a): 3850 nM
